ChEMBL document CHEMBL3286393 (J Med Chem, 2014)
The source made the active and inactive calls. No cut-off for these calls is given here.

What was measured:
[1] = target: T1, Polyunsaturated fatty acid 5-lipoxygenase (Homo sapiens, UniProt P09917); experiment: Inhibition of human recombinant 5-LO expressed in Escherichia coli Bl21 (DE3) using arachidonic acid as substrate preincubated for 10 mins measured after 10 mins by RP-HPLC analysis
T1 sequence (P09917 whole entry): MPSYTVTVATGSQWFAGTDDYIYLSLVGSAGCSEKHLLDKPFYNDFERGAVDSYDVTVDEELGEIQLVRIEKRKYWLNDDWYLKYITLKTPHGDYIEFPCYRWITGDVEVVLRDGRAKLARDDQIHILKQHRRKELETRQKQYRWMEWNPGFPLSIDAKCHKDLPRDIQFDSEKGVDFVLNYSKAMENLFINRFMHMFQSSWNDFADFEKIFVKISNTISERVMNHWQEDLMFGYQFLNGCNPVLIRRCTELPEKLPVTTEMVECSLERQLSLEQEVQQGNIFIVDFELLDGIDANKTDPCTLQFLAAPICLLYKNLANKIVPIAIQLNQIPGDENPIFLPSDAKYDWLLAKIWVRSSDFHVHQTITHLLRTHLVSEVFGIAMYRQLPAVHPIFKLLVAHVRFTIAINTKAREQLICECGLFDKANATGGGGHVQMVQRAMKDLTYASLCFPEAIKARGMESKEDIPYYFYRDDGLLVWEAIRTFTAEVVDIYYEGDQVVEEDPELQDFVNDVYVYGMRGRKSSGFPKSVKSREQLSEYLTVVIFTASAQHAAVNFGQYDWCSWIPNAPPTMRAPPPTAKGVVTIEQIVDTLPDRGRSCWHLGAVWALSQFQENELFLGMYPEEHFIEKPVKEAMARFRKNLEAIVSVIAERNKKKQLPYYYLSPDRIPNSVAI
In short: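 5-LO expressed from pT3-5LO in E. coli BL21(DE3), semi-purified on ATP-agarose, diluted in PBS with 1 mM EDTA and 1 mM ATP. Preincubated with compound 10 min at 4 °C, then 30 s at 37 °C. Started with 2 mM CaCl2 plus 20 μM arachidonic acid; 10 min at 37 °C; ice-cold methanol stop. Three to four experiments.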

LNCaP = experiment: Cytotoxicity against human LNCAP cells assessed as cell viability after 24 hrs by MTT assay; assay type: cell-based
In short: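 LNCaP seeded at 10⁴ cells/well and exposed 24 h. MTT added, then 4 h at 37 °C, 5% CO2, dark. Medium removed and formazan dissolved in DMSO; absorbance at 570 nm.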

[2] = Aqueous stability of the compound in at 2 uM in 10 mM aqueous ammonium bicarbonate at pH 7.9 assessed as formation of trans-6-(4'-hydroxy-3'-methoxyphenyl)-2,4-dioxo-5-hexenal measured as residual amount of compound by reversed phase liquid chromatography-coupled mass spectrometry; assay type: physicochemical; settings: buffer, pH 7.9, 2 µM
In short: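 Compounds at 2 μM in 10 mM aqueous ammonium bicarbonate pH 7.9, incubated 30 min at 37 °C. Analysed by UPLC-MS on a C18 column, gradient acetonitrile/water with 0.07% formic acid, at 0.7 mL/min. Residual amount given as % of control; three to four independent experiments.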

[3] = system: Radical scavenging activity; experiment: Antioxidant activity assessed as DPPH free radical scavenging activity at 10 uM after 30 mins […] by spectrophotometric analysis; assay type: functional
PBMC = experiment: Cytotoxicity against human PBMCs assessed as cell viability after 24 hrs by MTT assay; assay type: cell-based
In short: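 Human PBMC (2 × 10⁵/well), 24 h exposure. MTT then 4 h at 37 °C in darkness. Formazan solubilized with 10% SDS in 20 mM HCl; absorbance 550 nm. Viability relative to untreated cells; IC50 derived.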

[4] = target: T1, Polyunsaturated fatty acid 5-lipoxygenase; experiment: Inhibition of 5-LO in human neutrophils using arachidonic acid as substrate preincubated for 15 mins measured after 10 mins by HPLC analysis
In short: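 Fresh human neutrophils, 1 × 10⁷/mL in PBS pH 7.4 with 1 mM CaCl2 and 1 mg/mL glucose, preincubated 15 min at 37 °C. LTB4, its all-trans isomers and 5-H(P)ETE by HPLC.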

[5] = target: T2, Polyunsaturated fatty acid lipoxygenase ALOX12 (Homo sapiens) (UniProt P18054); experiment: Inhibition of 12-LO in human neutrophils assessed as residual activity relative to control; settings: for residual activity: values are per cent of control
T2 sequence (whole entry): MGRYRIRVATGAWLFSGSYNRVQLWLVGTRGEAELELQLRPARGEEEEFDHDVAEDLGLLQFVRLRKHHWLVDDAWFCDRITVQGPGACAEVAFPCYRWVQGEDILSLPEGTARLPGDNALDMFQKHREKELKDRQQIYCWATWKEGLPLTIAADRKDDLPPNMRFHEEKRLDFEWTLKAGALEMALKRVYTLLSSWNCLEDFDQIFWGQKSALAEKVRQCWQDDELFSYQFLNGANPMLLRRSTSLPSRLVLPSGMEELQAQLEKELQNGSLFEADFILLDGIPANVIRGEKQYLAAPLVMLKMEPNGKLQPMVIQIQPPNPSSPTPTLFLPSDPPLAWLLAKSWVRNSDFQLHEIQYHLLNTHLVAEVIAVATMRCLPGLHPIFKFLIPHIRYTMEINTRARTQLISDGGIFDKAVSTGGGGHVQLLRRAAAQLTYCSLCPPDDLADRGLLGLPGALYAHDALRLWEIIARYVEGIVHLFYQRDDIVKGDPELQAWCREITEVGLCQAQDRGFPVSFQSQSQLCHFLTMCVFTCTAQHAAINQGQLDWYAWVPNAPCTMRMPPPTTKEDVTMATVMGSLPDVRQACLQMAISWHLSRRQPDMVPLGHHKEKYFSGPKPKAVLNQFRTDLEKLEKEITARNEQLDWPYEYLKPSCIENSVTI

**Q.** With `COc1cc(/C=C/c2cc(-c3ccc(O)c(OC)c3)[nH]n2)ccc1O` as the compound, how does the IC50 [1] read?
**A.** Its IC50 is 0.09 µM.

**Q.** And the IC50 (LNCaP)?
**A.** The IC50 was greater than 50 µM.

**Q.** And the Stability [2]?
**A.** The Stability was “Unstable”.

**Q.** And the Activity [3]?
**A.** Its Activity is 70.3%.

**Q.** And the IC50 (PBMC)?
**A.** The IC50 was greater than 50 µM.

**Q.** What about the IC50 [4] of the same compound?
**A.** The IC50 was 1.9 µM.

**Q.** Which IC50 (LNCaP) does the source give for `COc1cc(/C=C/C(=O)CC(=O)/C=C/c2ccc(O)c(OC)c2)ccc1O` [CURCUMIN] here?
**A.** Its IC50 is 36 µM.

**Q.** What about the residual activity [5] of the same compound?
**A.** Its residual activity is 65%.

**Q.** What about the Stability [2] of the same compound?
**A.** The Stability was 41.6%.

**Q.** What about the Activity [3] of the same compound?
**A.** The Activity was 63.9%.

**Q.** What about the IC50 (PBMC) of the same compound?
**A.** The IC50 was 34.8 µM.

**Q.** Which IC50 [1] does the source give for `COc1cc(/C=C/c2cc(/C=C/c3ccc(O)c(OC)c3)[nH]n2)ccc1O` [CURCUMIN PYRAZOLE] here?
**A.** The IC50 was 0.07 µM.

**Q.** What about the IC50 (LNCaP) of the same compound?
**A.** Its IC50 is greater than 50 µM.

**Q.** What about the Stability [2] of the same compound?
**A.** Its Stability is “Unstable”.

**Q.** And the Activity [3]?
**A.** Its Activity is 59.6%.

**Q.** And the IC50 (PBMC)?
**A.** Its IC50 is greater than 50 µM.

**Q.** And the IC50 [4]?
**A.** Its IC50 is 0.7 µM.

**Q.** For `COc1cc(/C=C/C(=O)CC(=O)/C=C/c2cc(CC=C(C)C)c(O)c(OC)c2)cc(CC=C(C)C)c1O`, which IC50 [1] is on record?
**A.** The IC50 was 0.7 µM.

**Q.** What about the IC50 (LNCaP) of the same compound?
**A.** Its IC50 is greater than 50 µM.

**Q.** What about the inhibition [5] of the same compound?
**A.** The inhibition was “inactive”.

**Q.** And the Stability [2]?
**A.** Its Stability is “Unstable”.

**Q.** What about the Activity [3] of the same compound?
**A.** Its Activity is 57.9%.

**Q.** And the IC50 (PBMC)?
**A.** Its IC50 is greater than 50 µM.

**Q.** Which IC50 [1] does the source give for `COc1cc(/C=C/C(=O)CC(=O)c2ccc(O)c(OC)c2)ccc1O` here?
**A.** Its IC50 is 2.3 µM.

**Q.** And the IC50 (LNCaP)?
**A.** Its IC50 is greater than 50 µM.

**Q.** What about the residual activity [5] of the same compound?
**A.** The residual activity was 60.6%.

**Q.** And the Stability [2]?
**A.** The Stability was 72%.

**Q.** And the Activity [3]?
**A.** Its Activity is 80.2%.

**Q.** And the IC50 (PBMC)?
**A.** The IC50 was greater than 50 µM.

**Q.** And the IC50 [4]?
**A.** Its IC50 is 9.9 µM.

**Q.** Which results are given for `COc1cc(/C=C/C(=O)/C=C/c2ccc(O)c(OC)c2)ccc1O`?
**A.** IC50 [1]: 0.8 µM; IC50 (LNCaP): 10 µM; residual activity [5]: 70.1%; Stability [2]: Unstable; Activity [3]: 80.7%; IC50 (PBMC): 34.7 µM; IC50 [4]: 5.2 µM

**Q.** Which results are given for `COc1cc(/C=C/c2cc(/C=C/c3cc(CC=C(C)C)c(O)c(OC)c3)[nH]n2)cc(CC=C(C)C)c1O`?
**A.** IC50 [1]: 0.1 µM; IC50 (LNCaP): > 50 µM; residual activity [5]: 68.7%; Stability [2]: Unstable; Activity [3]: 57.3%; IC50 (PBMC): > 50 µM; IC50 [4]: 0.8 µM

**Q.** Which IC50 [1] does the source give for `COc1cc(CCC(=O)CC(=O)CCc2ccc(O)c(OC)c2)ccc1O` [TETRAHYDROCURCUMIN] here?
**A.** Its IC50 is 3.2 µM.

**Q.** What about the IC50 (LNCaP) of the same compound?
**A.** Its IC50 is greater than 50 µM.

**Q.** What about the residual activity [5] of the same compound?
**A.** The residual activity was 87.4%.

**Q.** And the Stability [2]?
**A.** Its Stability is “Unstable”.

**Q.** And the Activity [3]?
**A.** The Activity was 62.2%.

**Q.** What about the IC50 (PBMC) of the same compound?
**A.** The IC50 was greater than 50 µM.

**Q.** Which IC50 [1] does the source give for `COc1cc(/C=C/C(=O)/C=C/c2cc(CC=C(C)C)c(O)c(OC)c2)cc(CC=C(C)C)c1O` here?
**A.** Its IC50 is 0.5 µM.

**Q.** What about the IC50 (LNCaP) of the same compound?
**A.** The IC50 was 43.8 µM.

**Q.** And the residual activity [5]?
**A.** Its residual activity is 64.7%.

**Q.** What about the Stability [2] of the same compound?
**A.** Its Stability is “Unstable”.

**Q.** And the Activity [3]?
**A.** Its Activity is 75.8%.

**Q.** And the IC50 (PBMC)?
**A.** Its IC50 is greater than 50 µM.

**Q.** What about the IC50 [4] of the same compound?
**A.** The IC50 was 1.7 µM.
